Assay results of several laboratories.
Compare with care: the assays were run in different laboratories.
PTGS2: Prostaglandin G/H synthase 2 (PTGS2, Homo sapiens, UniProt P35354)
PIK3CG: Phosphatidylinositol 4,5-bisphosphate 3-kinase catalytic subunit gamma isoform (PIK3CG, Homo sapiens, UniProt P48736)
Inositol-tetrakisphosphate 1-kinase: Inositol-tetrakisphosphate 1-kinase (Homo sapiens, UniProt Q13572)
CHRM3: Muscarinic acetylcholine receptor M3 (CHRM3, Homo sapiens, UniProt P20309)

COc1cc(C=NNC(=O)c2cc(-c3ccccc3)n(-c3ccc(S(N)(=O)=O)cc3)n2)cc(OC)c1OC  IC50 (PTGS2; enzyme activity, inhibitor): 2690 nM
O=C1C(=Nc2ccc(Cl)cc2Br)c2ccccc2N1Cc1ccc([N+](=O)[O-])cc1  IC50 (PIK3CG; enzyme activity, inhibitor, ADP detection): 2.89 nM
COc1nc2ccc(Br)cc2cc1[C@@H](c1ccccc1)[C@@](O)(CCN(C)C)c1cccc2ccccc12  IC50 (Retinal dehydrogenase 2 (ALDH1A2, Homo sapiens, UniProt O94788); enzyme activity, inhibitor, fluorescence; 15 min, pH 7.5): < 10000 nM
O=C1Nc2ccccc2C1=Nc1ccccc1I  IC50 (PIK3CG; enzyme activity, inhibitor, ADP detection): 3.88 nM
CN(C)C(=O)c1cc2cnc(Nc3ccc4c(=O)cc(N5CCNCC5)oc4c3)nc2n1C1CCCC1  IC50 (PIK3CG; enzyme activity, inhibitor, radiometric): 6930 nM
c1ccc(COc2[nH]cnc3ncnc2-3)cc1  IC50 (Inositol-tetrakisphosphate 1-kinase; enzyme activity, inhibitor): 5300 nM
FC(F)(F)CN1CC(n2cc(Oc3ccn4nc(Cl)cc4n3)cn2)C1  IC50 (Very long chain fatty acid elongase 7 (Homo sapiens, UniProt A1L3X0); enzyme activity, inhibitor): > 99000 nM
CN(C)C(=O)c1cc2cnc(Nc3ccc(-c4ccc5c(=O)cc(N6CCOCC6)oc5c4)cc3)nc2n1C1CCCC1  IC50 (PIK3CG; enzyme activity, inhibitor, radiometric): 3390 nM
Nc1ncnc2c1ncn2[C@@H]1O[C@H](CO)[C@@H](O)[C@@H]1F  IC50 (Inositol-tetrakisphosphate 1-kinase; enzyme activity, inhibitor): 860 nM
CN(C)C(=O)c1cc2cnc(Nc3cccc4c(=O)cc(N5CCOCC5)oc34)nc2n1C1CCCC1  IC50 (PIK3CG; enzyme activity, inhibitor, radiometric): 1420 nM
O=C1C(=Nc2ccccc2I)c2ccccc2N1Cc1ccc([N+](=O)[O-])cc1  IC50 (PIK3CG; enzyme activity, inhibitor, ADP detection): 1.52 nM
CC(=NNC(=O)c1cc(-c2ccccc2)n(-c2ccc(S(N)(=O)=O)cc2)n1)c1ccc(Br)cc1  IC50 (PTGS2; enzyme activity, inhibitor): 1250 nM
O=C1Nc2ccccc2/C1=N/c1ccccc1Br  IC50 (PIK3CG; enzyme activity, inhibitor, ADP detection): 176 nM
Nc1ncnc2c1ncn2C1CCCO1 (stereo not drawn)  IC50 (Inositol-tetrakisphosphate 1-kinase; enzyme activity, inhibitor, ADP detection): 920 nM
NC(=O)C1CN(C(=O)CCl)c2ccccc2O1 (stereo not drawn)  IC50 (Creatine kinase U-type, mitochondrial (CKMT1A, Homo sapiens, UniProt P12532); enzyme activity, inhibitor, ADP detection; pH 8.5): 3000 nM
C=CC(=O)N1CCN(c2nc(=O)n(-c3c(C)ccnc3C(C)C)c3nc(-c4c(O)cccc4F)c(F)cc23)[C@@H](C)C1  IC50 (GTPase NRas (NRAS, Homo sapiens, UniProt P01111, C181S/C186S/G12C); enzyme activity, inhibitor): 57.2 nM
COc1cc(NC(=O)c2cnn(-c3ccc([N+](=O)[O-])cc3)c2C(F)(F)F)cc(OC)c1OC  IC50 (PTGS2; enzyme activity, inhibitor): 4820 nM
O=C1C(=Nc2ccccc2I)c2ccccc2N1Cc1ccc(Br)cc1  IC50 (PIK3CG; enzyme activity, inhibitor, ADP detection): 5.8 nM
O=C(CCNC(=O)CNC(=O)CC(c1ccccc1)(c1ccccc1)c1ccccc1)NCC1CCN(Cc2ccc(F)cc2)CC1  IC50 (CHRM3; ligand displacement, radioligand; cell membranes): 15100 nM
CN(C)C(=O)c1cc2cnc(Nc3cccc(-c4cccc5c(=O)cc(N6CCOCC6)oc45)c3)nc2n1C1CCCC1  IC50 (PIK3CG; enzyme activity, inhibitor, radiometric): 6040 nM
NS(=O)(=O)c1ccc(-n2nc(C(=O)NN=Cc3ccc(O)cc3)cc2-c2ccccc2)cc1  IC50 (PTGS2; enzyme activity, inhibitor): 1420 nM
CC(C)c1cccc(C(C)C)c1N=C1C(=O)N(Cc2ccccc2)c2ccccc21  IC50 (PIK3CG; enzyme activity, inhibitor, ADP detection): 1.68 nM
Nc1ncnc2c1ncn2C1CCCC1  IC50 (Inositol-tetrakisphosphate 1-kinase; enzyme activity, inhibitor): 26 nM
CN(C)C(=O)c1cc2cnc(Nc3cc(C(F)(F)F)c(-c4cccc5c(=O)cc(N6CCOCC6)oc45)cn3)nc2n1C1CCCC1  IC50 (PIK3CG; enzyme activity, inhibitor, radiometric): > 10000 nM
NS(=O)(=O)c1ccc(-n2nc(C(=O)NN3C(=O)c4ccccc4C3=O)cc2-c2ccccc2)cc1  IC50 (PTGS2; enzyme activity, inhibitor): 2640 nM
COc1ccc(-c2oc3cc(Nc4ncc5cc(C(=O)N(C)C)n(C6CCCC6)c5n4)ccc3c(=O)c2F)cc1  IC50 (PIK3CG; enzyme activity, inhibitor, radiometric): > 10000 nM
Nc1ncnc2c1ncn2[C@@H]1O[C@H](CO)C[C@H]1O  IC50 (Inositol-tetrakisphosphate 1-kinase; enzyme activity, inhibitor): 3100 nM
O=C(CCNC(=O)CNC(=O)CC(c1ccccc1)(c1ccccc1)c1ccccc1)NC[C@H]1CCCN(Cc2ccc(F)cc2)C1  IC50 (CHRM3; ligand displacement, radioligand; cell membranes): 400 nM
Nc1ncnc2c1cnn2C1CCCCC1  IC50 (Inositol-tetrakisphosphate 1-kinase; enzyme activity, inhibitor): 3200 nM
O=C1C(=Nc2ccccc2Br)c2ccccc2N1Cc1ccccc1  IC50 (PIK3CG; enzyme activity, inhibitor, ADP detection): 7.6 nM
CN(C)C(=O)c1cc2cnc(Nc3cc(C(F)(F)F)c(-c4ccc5c(=O)cc(N6CCOCC6)oc5c4)cn3)nc2n1C1CCCC1  IC50 (PIK3CG; enzyme activity, inhibitor, radiometric): > 10000 nM
Cc1ccc(CN2C(=O)C(=Nc3cccc(Cl)c3)c3ccccc32)cc1  IC50 (PIK3CG; enzyme activity, inhibitor, ADP detection): 1.11 nM
CN(C)C(=O)c1cc2cnc(Nc3ccc(-c4cccc5c(=O)cc(N6CCOCC6)oc45)cc3)nc2n1C1CCCC1  IC50 (PIK3CG; enzyme activity, inhibitor, radiometric): > 10000 nM
